Results from the M2OR odorant receptor database.

Experiments:
Details in all cases: stereoisomer not certain
O10H2 = system: O10H2
In short: (§1)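 Transient luciferase assays in mammalian cell lines were common, though methods varied by source. The values come from published papers and their supplementary material, with extra details from the original authors when needed. Responsive refers to a measured signal the original authors judged statistically different from baseline, and non-responsive (inactive) to the remainder.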

O10G7 I28V = system: O10G7 I28V
Chain of O10G7 I28V (as listed by the source, stated change not applied): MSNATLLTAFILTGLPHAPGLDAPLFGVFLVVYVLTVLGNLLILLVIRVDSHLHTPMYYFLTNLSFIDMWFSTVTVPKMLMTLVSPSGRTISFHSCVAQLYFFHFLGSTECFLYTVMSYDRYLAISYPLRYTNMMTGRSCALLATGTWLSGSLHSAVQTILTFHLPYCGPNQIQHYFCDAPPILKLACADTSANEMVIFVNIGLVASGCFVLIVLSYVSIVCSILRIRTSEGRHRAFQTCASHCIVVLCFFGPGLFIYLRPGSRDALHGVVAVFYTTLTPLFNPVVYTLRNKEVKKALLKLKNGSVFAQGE
In short: as §1

O10H3 R54H = system: O10H3 R54H
Chain of O10H3 R54H (as listed by the source, stated change not applied): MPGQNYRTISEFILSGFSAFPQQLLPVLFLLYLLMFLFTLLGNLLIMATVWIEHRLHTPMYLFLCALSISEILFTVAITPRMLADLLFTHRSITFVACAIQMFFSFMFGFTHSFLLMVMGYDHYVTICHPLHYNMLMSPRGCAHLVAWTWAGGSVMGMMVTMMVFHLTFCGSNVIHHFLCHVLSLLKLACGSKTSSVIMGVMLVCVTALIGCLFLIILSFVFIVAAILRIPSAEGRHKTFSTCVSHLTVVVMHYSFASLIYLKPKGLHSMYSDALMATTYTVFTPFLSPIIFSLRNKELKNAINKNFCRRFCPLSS
In short: as §1

O10H4 I50V = system: O10H4 I50V
Chain of O10H4 I50V (as listed by the source, stated change not applied): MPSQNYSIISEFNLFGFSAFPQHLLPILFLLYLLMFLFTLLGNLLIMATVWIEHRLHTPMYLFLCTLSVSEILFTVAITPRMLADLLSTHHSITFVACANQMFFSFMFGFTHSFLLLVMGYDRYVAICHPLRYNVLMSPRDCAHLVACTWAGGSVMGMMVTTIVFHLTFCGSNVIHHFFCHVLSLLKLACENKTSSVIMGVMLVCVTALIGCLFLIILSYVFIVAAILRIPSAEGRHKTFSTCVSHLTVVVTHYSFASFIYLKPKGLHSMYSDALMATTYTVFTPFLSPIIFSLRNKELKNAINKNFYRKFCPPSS
In short: as §1

O10H5 S268Y = system: O10H5 S268Y
Chain of O10H5 S268Y (as listed by the source, stated change not applied): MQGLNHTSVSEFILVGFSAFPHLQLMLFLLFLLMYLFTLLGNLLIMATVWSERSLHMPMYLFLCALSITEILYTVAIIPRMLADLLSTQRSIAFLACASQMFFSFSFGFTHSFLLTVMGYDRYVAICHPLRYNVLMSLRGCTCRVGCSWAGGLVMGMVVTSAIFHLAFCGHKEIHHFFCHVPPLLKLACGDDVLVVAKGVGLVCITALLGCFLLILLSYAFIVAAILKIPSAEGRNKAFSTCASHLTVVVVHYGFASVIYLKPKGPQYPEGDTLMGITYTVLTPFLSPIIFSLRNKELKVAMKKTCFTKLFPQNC
In short: as §1

O10J1 M62I I103M = system: O10J1 M62I I103M
In short: as §1

O10J1 M62I = system: O10J1 M62I
Chain of O10J1 M62I (as listed by the source, stated change not applied): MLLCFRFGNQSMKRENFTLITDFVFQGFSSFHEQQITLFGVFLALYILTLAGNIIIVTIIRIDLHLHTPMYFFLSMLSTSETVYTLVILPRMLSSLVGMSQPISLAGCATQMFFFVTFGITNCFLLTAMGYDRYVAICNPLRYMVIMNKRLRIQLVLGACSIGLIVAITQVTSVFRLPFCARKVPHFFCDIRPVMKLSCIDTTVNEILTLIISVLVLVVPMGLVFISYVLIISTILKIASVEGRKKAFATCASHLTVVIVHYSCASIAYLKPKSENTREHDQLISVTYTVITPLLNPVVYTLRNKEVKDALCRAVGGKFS
In short: as §1

O10J3 Q235R E319G = system: O10J3 Q235R E319G
In short: as §1

O10P1 R195K = system: O10P1 R195K
Chain of O10P1 R195K (as listed by the source, stated change not applied): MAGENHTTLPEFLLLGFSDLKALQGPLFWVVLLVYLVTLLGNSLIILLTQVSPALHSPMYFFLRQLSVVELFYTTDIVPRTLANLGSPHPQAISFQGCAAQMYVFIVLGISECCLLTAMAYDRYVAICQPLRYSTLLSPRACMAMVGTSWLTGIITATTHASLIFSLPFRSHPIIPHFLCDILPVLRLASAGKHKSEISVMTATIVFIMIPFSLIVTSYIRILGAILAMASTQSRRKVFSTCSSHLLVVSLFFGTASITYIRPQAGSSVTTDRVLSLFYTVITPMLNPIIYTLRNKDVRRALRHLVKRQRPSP
In short: as §1

O10Q1 E12D = system: O10Q1 E12D
Chain of O10Q1 E12D (as listed by the source, stated change not applied): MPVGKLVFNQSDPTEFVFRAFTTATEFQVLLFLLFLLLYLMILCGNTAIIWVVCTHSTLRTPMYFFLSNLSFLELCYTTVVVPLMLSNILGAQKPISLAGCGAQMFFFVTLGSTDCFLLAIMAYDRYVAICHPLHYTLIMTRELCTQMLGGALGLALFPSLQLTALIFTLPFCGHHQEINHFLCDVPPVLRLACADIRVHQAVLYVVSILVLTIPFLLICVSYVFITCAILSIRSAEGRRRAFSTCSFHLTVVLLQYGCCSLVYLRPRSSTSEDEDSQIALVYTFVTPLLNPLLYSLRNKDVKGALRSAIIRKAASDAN
In short: as §1

Measured: odorant receptor agonist call

Chain of O10H2 (as listed by the source): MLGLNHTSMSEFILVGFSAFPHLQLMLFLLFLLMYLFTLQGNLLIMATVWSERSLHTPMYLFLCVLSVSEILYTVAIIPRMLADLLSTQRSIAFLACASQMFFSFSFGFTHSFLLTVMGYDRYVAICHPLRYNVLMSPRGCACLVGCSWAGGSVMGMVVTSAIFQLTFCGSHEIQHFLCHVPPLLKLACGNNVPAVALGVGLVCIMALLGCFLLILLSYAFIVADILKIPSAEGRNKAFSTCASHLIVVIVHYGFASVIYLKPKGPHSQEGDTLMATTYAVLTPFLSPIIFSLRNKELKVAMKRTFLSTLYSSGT

O=CC=Cc1ccccc1
active: O10H2

C=CCOC(=O)Cc1ccccc1
inactive: all assays above
